Reference: ChEMBL document CHEMBL4387704, “Design, synthesis and biological evaluation of novel isoindolinone derivatives as potent histone deacetylase inhibitors” (Eur J Med Chem, 2019)
pIC50: −log10 of the molar value. One block for each compound: values may come before it. Calls of active or inactive are those of the source. No cut-off for these calls is given here.

How the values were obtained:
Histone deacetylase 1 = Histone deacetylase 1 (Homo sapiens, UniProt Q13547); test: Inhibition of HDAC1 (unknown origin) using Fluor de Lys substrate by fluorescence assay relative to control; settings: for pIC50: read-out: IC50
MCF7 = test: Antiproliferative activity against human MCF7 assessed as reduction in cell viability measured after 72 hrs using alamar blue based fluorescence method; format: functional; settings: MCF7, 72 h
Method in brief: (§1)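 HCT116 and MCF-7 grown in McCoy's 5A with 10% FBS and penicillin/streptomycin at 37 °C, 5% CO2. Cells plated in 96-well format and exposed to drug for 72 h. Alamar blue (1 mM solution) added, incubated 5–6 h, fluorescence read at 530/590 nm.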

K562 = test: Antiproliferative activity against human K562 assessed as reduction in cell viability measured after 72 hrs using alamar blue based fluorescence method; format: functional; settings: K562, 72 h
Method in brief: (§2)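 Leukemia lines grown in IMDM with penicillin/streptomycin, HL-60 with 20% FBS and K562 with 10% FBS, at 37 °C, 5% CO2. Cells in 96-well plates exposed to drug for 72 h. Alamar blue (1 mM solution) added for 5–6 h, fluorescence read at 530/590 nm.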

HL-60 = test: Antiproliferative activity against human HL60 assessed as reduction in cell viability measured after 72 hrs using alamar blue based fluorescence method; format: functional; settings: HL-60, 72 h; method in brief: as §2
HCT-116 = test: Antiproliferative activity against human HCT116 assessed as reduction in cell viability measured after 72 hrs using alamar blue based fluorescence method; format: functional; settings: HCT-116, 72 h; method in brief: as §1
[1] = target: Histone deacetylase 7 (Homo sapiens) (UniProt Q8WUI4); test: Inhibition of HDAC7 (unknown origin) using Fluor de Lys substrate by fluorescence assay relative to control
Method in brief: (§3)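 Recombinant HDAC isoform assays run by a contract lab. Compounds in DMSO, 10-dose IC50 mode, 3-fold serial dilution from 50 μM. Duplicate runs; IC50 from curve fitting.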

Histone deacetylase 11 = Histone deacetylase 11 (Homo sapiens, UniProt Q96DB2); test: Inhibition of HDAC11 (unknown origin) using Fluor de Lys substrate by fluorescence assay relative to control; method in brief: as §3
[2] = Metabolic stability in rat liver microsomes assessed as internal clearance at 1 uM preincubated for 10 mins followed by NADPH addition measured upto 60 mins by LC-MS/MS analysis; format: ADME, Microsome; settings: read-out: CLH
Method in brief: (§4)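 Liver microsomes from male SD rat, dog or human at 0.5 mg/mL in 100 mM potassium phosphate pH 7.4 with 1 μM compound. Prewarmed 37 °C 10 min, started with 1 mM NADPH. Stopped at 0, 5, 10, 20, 40, 60 min with cold methanol containing glibenclamide internal standard; supernatant by LC–MS/MS; T1/2 and CLint derived.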

[3] = Metabolic stability in human liver microsomes assessed as half life at 1 uM preincubated for 10 mins followed by NADPH addition measured upto 60 mins by LC-MS/MS analysis; format: ADME, Microsome; method in brief: as §4
[4] = Metabolic stability in dog liver microsomes assessed as internal clearance at 1 uM preincubated for 10 mins followed by NADPH addition measured upto 60 mins by LC-MS/MS analysis; format: ADME, Canis lupus familiaris, Microsome; settings: read-out: CLH; method in brief: as §4
[5] = target: Histone deacetylase 4 (Homo sapiens) (UniProt P56524); test: Inhibition of HDAC4 (unknown origin) using Fluor de Lys substrate by fluorescence assay relative to control; method in brief: as §3
[6] = Metabolic stability in rat liver microsomes assessed as half life at 1 uM preincubated for 10 mins followed by NADPH addition measured upto 60 mins by LC-MS/MS analysis; format: ADME, Microsome; method in brief: as §4
[7] = target: Polyamine deacetylase HDAC10 (Homo sapiens, UniProt Q969S8); test: Inhibition of HDAC10 (unknown origin) using Fluor de Lys substrate by fluorescence assay relative to control; method in brief: as §3
[8] = Metabolic stability in dog liver microsomes assessed as half life at 1 uM preincubated for 10 mins followed by NADPH addition measured upto 60 mins by LC-MS/MS analysis; format: ADME, Canis lupus familiaris, Microsome; method in brief: as §4
[9] = target: Protein deacetylase HDAC6 (Homo sapiens) (UniProt Q9UBN7); test: Inhibition of HDAC6 (unknown origin) using Fluor de Lys substrate by fluorescence assay relative to control; method in brief: as §3
[10] = target: Histone deacetylase 9 (Homo sapiens) (UniProt Q9UKV0); test: Inhibition of HDAC9 (unknown origin) using Fluor de Lys substrate by fluorescence assay relative to control; method in brief: as §3
[11] = target: Histone deacetylase 5 (Homo sapiens) (UniProt Q9UQL6); test: Inhibition of HDAC5 (unknown origin) using Fluor de Lys substrate by fluorescence assay relative to control; method in brief: as §3
[12] = Metabolic stability in human liver microsomes assessed as internal clearance at 1 uM preincubated for 10 mins followed by NADPH addition measured upto 60 mins by LC-MS/MS analysis; format: ADME, Microsome; settings: read-out: CLH; method in brief: as §4

Chain of Histone deacetylase 1 (Q13547 whole entry): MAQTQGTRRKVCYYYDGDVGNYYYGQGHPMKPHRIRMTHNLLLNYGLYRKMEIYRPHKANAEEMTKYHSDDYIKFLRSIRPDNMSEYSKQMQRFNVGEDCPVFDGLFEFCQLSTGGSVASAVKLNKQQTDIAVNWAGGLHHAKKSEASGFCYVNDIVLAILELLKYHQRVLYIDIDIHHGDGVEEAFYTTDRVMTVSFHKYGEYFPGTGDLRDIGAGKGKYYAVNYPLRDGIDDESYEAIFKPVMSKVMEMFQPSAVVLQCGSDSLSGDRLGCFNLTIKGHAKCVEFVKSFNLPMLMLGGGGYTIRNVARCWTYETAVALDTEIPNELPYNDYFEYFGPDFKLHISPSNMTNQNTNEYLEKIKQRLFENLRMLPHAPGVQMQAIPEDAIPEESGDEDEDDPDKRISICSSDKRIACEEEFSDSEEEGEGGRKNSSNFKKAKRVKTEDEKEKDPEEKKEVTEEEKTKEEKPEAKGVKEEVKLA
Chain of Histone deacetylase 5 (Homo sapiens) (Q9UQL6 whole entry): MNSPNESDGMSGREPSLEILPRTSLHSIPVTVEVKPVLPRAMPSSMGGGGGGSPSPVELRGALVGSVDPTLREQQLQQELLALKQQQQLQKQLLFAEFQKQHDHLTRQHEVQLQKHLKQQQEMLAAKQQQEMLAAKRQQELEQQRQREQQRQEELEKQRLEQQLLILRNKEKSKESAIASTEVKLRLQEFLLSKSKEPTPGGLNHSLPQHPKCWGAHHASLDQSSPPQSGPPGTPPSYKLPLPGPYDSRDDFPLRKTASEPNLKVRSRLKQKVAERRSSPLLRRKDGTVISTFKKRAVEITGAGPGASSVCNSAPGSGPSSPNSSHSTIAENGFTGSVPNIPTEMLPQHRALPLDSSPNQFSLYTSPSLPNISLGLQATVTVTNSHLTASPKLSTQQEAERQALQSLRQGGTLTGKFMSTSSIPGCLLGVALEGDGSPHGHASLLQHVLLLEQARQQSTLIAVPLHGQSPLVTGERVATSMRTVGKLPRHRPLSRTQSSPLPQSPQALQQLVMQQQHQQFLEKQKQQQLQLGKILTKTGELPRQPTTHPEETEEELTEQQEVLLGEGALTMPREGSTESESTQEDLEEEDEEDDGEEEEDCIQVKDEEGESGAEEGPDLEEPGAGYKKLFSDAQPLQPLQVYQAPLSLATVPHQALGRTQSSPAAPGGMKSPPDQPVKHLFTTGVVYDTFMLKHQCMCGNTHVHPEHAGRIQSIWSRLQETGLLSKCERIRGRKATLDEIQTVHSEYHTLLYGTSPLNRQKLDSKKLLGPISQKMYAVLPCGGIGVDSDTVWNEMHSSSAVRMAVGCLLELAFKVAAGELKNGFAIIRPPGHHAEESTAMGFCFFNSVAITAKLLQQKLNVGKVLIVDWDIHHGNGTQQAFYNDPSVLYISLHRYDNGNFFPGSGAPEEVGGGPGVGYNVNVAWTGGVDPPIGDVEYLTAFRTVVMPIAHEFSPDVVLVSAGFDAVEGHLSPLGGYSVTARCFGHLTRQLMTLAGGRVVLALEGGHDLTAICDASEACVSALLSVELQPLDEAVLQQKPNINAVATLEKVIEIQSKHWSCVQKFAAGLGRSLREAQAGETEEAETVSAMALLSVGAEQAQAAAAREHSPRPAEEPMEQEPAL
Chain of Histone deacetylase 11 (Q96DB2 whole entry): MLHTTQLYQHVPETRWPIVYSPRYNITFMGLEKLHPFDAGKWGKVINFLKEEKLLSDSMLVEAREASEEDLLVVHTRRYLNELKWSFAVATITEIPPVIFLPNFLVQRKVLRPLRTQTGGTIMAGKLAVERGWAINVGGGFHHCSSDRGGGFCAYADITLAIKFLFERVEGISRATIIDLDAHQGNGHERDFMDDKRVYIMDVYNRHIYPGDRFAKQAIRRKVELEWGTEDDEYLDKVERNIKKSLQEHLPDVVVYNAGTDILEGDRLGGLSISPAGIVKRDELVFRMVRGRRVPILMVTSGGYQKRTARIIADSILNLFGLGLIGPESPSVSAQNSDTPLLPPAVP
Chain of Protein deacetylase HDAC6 (Homo sapiens) (Q9UBN7 whole entry): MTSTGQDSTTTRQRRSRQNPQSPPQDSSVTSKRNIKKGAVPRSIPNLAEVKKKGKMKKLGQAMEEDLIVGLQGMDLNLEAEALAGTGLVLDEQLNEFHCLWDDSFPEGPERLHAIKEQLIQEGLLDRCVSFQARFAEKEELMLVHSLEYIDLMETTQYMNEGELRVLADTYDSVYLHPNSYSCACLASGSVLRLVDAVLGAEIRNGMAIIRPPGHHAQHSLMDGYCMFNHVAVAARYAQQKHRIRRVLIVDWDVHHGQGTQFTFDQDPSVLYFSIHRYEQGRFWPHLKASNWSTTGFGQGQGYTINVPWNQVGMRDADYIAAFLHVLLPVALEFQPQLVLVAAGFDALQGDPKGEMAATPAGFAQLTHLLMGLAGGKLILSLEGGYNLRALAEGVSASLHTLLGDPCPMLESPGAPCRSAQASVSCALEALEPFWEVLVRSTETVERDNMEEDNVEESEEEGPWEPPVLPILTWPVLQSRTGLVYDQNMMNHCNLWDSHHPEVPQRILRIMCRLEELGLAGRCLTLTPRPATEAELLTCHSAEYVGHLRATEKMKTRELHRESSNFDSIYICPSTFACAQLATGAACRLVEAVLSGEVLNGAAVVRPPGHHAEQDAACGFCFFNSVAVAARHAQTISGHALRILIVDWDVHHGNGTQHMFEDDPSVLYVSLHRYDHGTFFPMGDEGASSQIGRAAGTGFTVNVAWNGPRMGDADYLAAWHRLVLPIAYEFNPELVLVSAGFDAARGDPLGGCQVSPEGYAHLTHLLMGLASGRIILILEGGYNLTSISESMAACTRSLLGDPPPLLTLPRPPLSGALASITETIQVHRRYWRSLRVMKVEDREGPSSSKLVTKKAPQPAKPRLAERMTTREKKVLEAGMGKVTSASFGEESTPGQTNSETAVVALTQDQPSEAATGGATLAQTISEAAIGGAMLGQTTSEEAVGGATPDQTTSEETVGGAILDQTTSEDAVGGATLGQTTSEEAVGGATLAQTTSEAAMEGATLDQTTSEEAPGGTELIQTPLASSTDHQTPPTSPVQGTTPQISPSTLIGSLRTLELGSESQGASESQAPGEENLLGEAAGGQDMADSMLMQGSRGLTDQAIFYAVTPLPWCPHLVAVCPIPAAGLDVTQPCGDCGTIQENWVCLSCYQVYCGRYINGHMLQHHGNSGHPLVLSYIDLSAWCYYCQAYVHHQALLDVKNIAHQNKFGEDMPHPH
Chain of Histone deacetylase 9 (Homo sapiens) (Q9UKV0 whole entry): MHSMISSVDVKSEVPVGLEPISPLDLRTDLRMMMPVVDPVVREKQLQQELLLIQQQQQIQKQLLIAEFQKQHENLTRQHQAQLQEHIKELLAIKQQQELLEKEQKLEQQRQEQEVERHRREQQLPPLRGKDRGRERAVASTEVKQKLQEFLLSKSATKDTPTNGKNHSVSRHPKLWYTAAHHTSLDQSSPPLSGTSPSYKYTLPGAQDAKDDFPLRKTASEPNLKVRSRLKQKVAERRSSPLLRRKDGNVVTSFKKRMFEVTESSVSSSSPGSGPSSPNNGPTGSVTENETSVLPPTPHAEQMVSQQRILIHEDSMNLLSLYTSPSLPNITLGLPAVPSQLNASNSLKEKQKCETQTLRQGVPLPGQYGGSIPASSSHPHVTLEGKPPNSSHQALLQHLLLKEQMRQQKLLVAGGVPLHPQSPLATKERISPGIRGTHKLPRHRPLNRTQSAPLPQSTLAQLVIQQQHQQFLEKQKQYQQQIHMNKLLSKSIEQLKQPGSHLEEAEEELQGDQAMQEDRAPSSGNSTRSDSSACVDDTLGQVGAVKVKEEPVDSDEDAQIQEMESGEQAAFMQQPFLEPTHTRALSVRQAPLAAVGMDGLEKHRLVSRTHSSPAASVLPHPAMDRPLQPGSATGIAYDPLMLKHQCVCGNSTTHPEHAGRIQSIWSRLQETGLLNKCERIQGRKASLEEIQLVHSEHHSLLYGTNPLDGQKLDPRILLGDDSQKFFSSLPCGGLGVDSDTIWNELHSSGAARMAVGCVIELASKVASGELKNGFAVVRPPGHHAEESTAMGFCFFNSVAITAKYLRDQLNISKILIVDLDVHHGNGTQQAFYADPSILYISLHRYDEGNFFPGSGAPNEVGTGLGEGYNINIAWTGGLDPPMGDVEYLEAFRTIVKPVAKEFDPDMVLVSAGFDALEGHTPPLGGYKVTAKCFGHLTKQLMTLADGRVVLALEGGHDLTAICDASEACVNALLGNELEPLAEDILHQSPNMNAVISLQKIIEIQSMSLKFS
Chain of Polyamine deacetylase HDAC10 (Q969S8 whole entry): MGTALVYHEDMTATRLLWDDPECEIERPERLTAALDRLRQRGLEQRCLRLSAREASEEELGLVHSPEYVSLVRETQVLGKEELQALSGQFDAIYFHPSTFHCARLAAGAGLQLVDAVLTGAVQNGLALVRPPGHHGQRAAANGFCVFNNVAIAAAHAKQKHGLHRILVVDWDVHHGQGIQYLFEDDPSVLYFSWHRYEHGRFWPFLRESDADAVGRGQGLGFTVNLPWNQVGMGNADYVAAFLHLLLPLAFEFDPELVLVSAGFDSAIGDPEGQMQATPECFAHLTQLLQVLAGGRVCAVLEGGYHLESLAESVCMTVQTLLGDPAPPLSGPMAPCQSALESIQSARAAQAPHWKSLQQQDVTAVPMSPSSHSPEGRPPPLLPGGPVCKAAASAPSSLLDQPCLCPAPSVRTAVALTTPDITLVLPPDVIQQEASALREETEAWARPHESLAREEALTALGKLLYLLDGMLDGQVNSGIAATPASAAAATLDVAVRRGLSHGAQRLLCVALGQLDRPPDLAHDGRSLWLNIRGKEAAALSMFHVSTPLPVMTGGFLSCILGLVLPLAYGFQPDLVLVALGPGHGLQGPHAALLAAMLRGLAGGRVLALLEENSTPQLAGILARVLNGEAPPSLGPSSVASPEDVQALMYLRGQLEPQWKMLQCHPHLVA

Structure (SMILES): Nc1cc(F)ccc1NC(=O)CCCCCCNC(=O)/C=C1\NC(=O)c2ccccc21
pIC50 (Histone deacetylase 1): 5.80

Structure (SMILES): Nc1cc(F)ccc1NC(=O)CCCCCNC(=O)/C=C1\NC(=O)c2ccccc21
pIC50 (Histone deacetylase 1): 5.19

Structure (SMILES): Nc1cc(F)ccc1NC(=O)c1ccc(CNC(=O)/C=C2\NC(=O)c3ncccc32)cc1
pIC50 (Histone deacetylase 1): 5.08

Structure (SMILES): Nc1ccccc1NC(=O)c1ccc(CNC(=O)/C=C2\NC(=O)c3ncccc32)cc1
pIC50 (Histone deacetylase 1): 6.12

Structure (SMILES): Nc1cc(F)ccc1NC(=O)c1ccc(CNC(=O)/C=C2\NC(=O)c3ccc(C(F)(F)F)cc32)cc1
pIC50 (Histone deacetylase 1): 6.31

Structure (SMILES): Nc1ccccc1NC(=O)CCCCCNC(=O)/C=C1\NC(=O)c2ccccc21
pIC50 (Histone deacetylase 1): 6.06

Structure (SMILES): Cc1ccc(NC(=O)c2ccc(CNC(=O)/C=C3\NC(=O)c4ccccc43)cc2)c(N)c1
pIC50 (Histone deacetylase 1): 5.24

Structure (SMILES): Nc1cc(F)ccc1NC(=O)c1ccc(CNC(=O)/C=C/c2cccnc2)cc1 [TUCIDINOSTAT]
pIC50 (MCF7): 4.54
inhibition [1]: inactive
pIC50 (Histone deacetylase 11): 6.12
microsomal CLint at 1 µM [2]: 10.3 µL/min/mg
half-life at 1 µM [3]: 4.6 h
pIC50 (K562): 6.13
pIC50 (HL-60): 5.71
microsomal CLint at 1 µM [4]: 5.76 µL/min/mg
pIC50 (HCT-116): 5.96
inhibition [5]: inactive
half-life at 1 µM [6]: 3.17 h
pIC50 [7]: 6.63
half-life at 1 µM [8]: 5.03 h
inhibition [9]: inactive
inhibition [10]: inactive
inhibition [11]: inactive
microsomal CLint at 1 µM [12]: 4.98 µL/min/mg

Structure (SMILES): Nc1cc(F)ccc1NC(=O)c1ccc(CNC(=O)/C=C2\NC(=O)c3cccnc32)cc1
IC50 (Histone deacetylase 1): Not Active

Further compounds by rising pIC50 (Histone deacetylase 1), results first:

pIC50 (Histone deacetylase 1): 6.31
Structure (SMILES): Nc1cc(F)ccc1NC(=O)c1ccc(CNC(=O)/C=C2\NC(=O)c3cc(Cl)c(Cl)cc32)cc1

pIC50 (Histone deacetylase 1): 6.33
Structure (SMILES): Nc1cc(Cl)ccc1NC(=O)c1ccc(CNC(=O)/C=C2\NC(=O)c3ccccc32)cc1

pIC50 (Histone deacetylase 1): 6.49
Structure (SMILES): Nc1ccccc1NC(=O)CCCCCCNC(=O)/C=C1\NC(=O)c2ccccc21

pIC50 (Histone deacetylase 1): 6.78
Structure (SMILES): Nc1cc(F)ccc1NC(=O)c1ccc(CNC(=O)/C=C2\NC(=O)c3ccc(F)cc32)cc1

pIC50 (Histone deacetylase 1): 7.01
Structure (SMILES): COc1ccc2c(c1)/C(=C/C(=O)NCc1ccc(C(=O)Nc3ccc(F)cc3N)cc1)NC2=O

pIC50 (Histone deacetylase 1): 7.15
Structure (SMILES): Nc1ccc(F)cc1NC(=O)c1ccc(CNC(=O)/C=C2\NC(=O)c3ccccc32)cc1

pIC50 (MCF7): 4.70
pIC50 (Histone deacetylase 1): 7.18
pIC50 (K562): 6.54
pIC50 (HL-60): 6.35
pIC50 (HCT-116): 6.32
Structure (SMILES): Nc1ccccc1NC(=O)c1ccc(CNC(=O)/C=C2\NC(=O)c3ccccc32)cc1

pIC50 (Histone deacetylase 1): 7.24
Structure (SMILES): O=C(/C=C1\NC(=O)c2ccccc21)NCCCCCC(=O)NO
